Reference: ChEMBL document CHEMBL3046176, “Synthesis, crystal structure, and biological activities of 2-cyanoacrylates containing furan or tetrahydrofuran moieties” (2007)

What was measured:
Assay type in all cases: functional
Tobacco mosaic virus = assay: Antiviral activity against Tobacco mosaic virus (TMV) inoculated in fresh tobacco leaf at 100 mg/L by half-leaf method
Procedure, shortened: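 Half-leaf method on tobacco leaves at the 5-6 growth stage. Leaves were inoculated with TMV by juice-leaf rubbing at 5.88 × 10-2 µg/mL and cut along the main vein. One half was immersed in test solution and the other in double distilled water for 20 min, then cultured at 25 °C for 72 h, in triplicate. Inhibition = 100(CK − A)/CK, from average lesion counts.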

Cladosporium cucumerinum = assay: Antifungal activity against Cladosporium cucumerinum assessed as inhibition of mycelium growth at 50 mg/L at 26 degC measured after 72 hr
Procedure, shortened: (§1)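 Mycelium growth assay on agar. 1 mL test solution (50 mg/L) was poured into a 9 cm plate with 9 mL agar medium. Controls used sterile water in its place. A 4 mm plug from the margin of an actively growing colony was placed in the centre and incubated at 26 °C. Hyphal diameter was measured over 72 h, in triplicate. Inhibition % = (control diameter − treated diameter)/control diameter.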

Mycosphaerella arachidis = assay: Antifungal activity against Mycosphaerella arachidis assessed as inhibition of mycelium growth at 50 mg/L at 26 degC measured after 72 hr; procedure, shortened: as §1
[1] = system: Botryosphaeria berengeriana; assay: Antifungal activity against Botryosphaeria berengeriana assessed as inhibition of mycelium growth at 50 mg/L at 26 degC measured after 72 hr; procedure, shortened: as §1
Alternaria solani = assay: Antifungal activity against Alternaria solani assessed as inhibition of mycelium growth at 50 mg/L at 26 degC measured after 72 hr; procedure, shortened: as §1
Fusarium graminearum = assay: Antifungal activity against Fusarium graminearum assessed as inhibition of mycelium growth at 50 mg/L at 26 degC measured after 72 hr
Procedure, shortened: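 Mycelium growth test on agar plates: 1 mL test solution (50 mg/L) mixed with 9 mL agar medium; sterile water in place of test solution for controls. 4 mm inocula cut from margins of actively growing colonies, placed at plate centre, incubated at 26 °C; mycelium diameter measured over 72 h. Inhibition % from mean hyphal diameter against control. Triplicate.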

Cucumis sativus = assay: Plant growth regulatory activity in Cucumis sativus (cucumber) seed assessed as number of root at 10 mg/L at 26 degC measured after 5 days
Procedure, shortened: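 Cucumber seeds were incubated at 26 °C in the dark for 72 h, then 10 cotyledons were excised and treated. Incubation continued at 26 °C in the dark for 5 days. Roots were counted, with water-only controls, in triplicate.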

Digitaria sanguinalis [2] = assay: Herbicidal activity against hairy crabgrass Digitaria sanguinalis (hairy crabgrass) assessed as herbicidal damage at 1.5 kg/ha measured after preemergence treatment; conditions: pre-emergence
Procedure, shortened: (§2)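 Seeds were sown in 6 cm boxes of artificial mixed soil, covered with plastic film until emergence, and grown in a greenhouse. Sprays were applied right after sowing (preemergence) or after the first true leaf expanded (postemergence). Controls received the same amount of water/DMF/Tween 20. Above-ground fresh weight was taken 10 days after treatment, in triplicate, as % damage versus control.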

Medicago sativa [3] = assay: Herbicidal activity against Medicago sativa (alfalfa) assessed as herbicidal damage at 1.5 kg/ha measured after preemergence treatment; conditions: pre-emergence; procedure, shortened: as §2
Amaranthus retroflexus [4] = assay: Herbicidal activity against Amaranthus retroflexus assessed as herbicidal damage at 1.5 kg/ha measured after preemergence treatment; conditions: pre-emergence; procedure, shortened: as §2
Brassica napus [5] = assay: Herbicidal activity against rape Brassica napus (oilseed rape) assessed as herbicidal damage at 1.5 kg/ha measured after preemergence treatment; conditions: pre-emergence; procedure, shortened: as §2
Digitaria sanguinalis [6] = assay: Herbicidal activity against hairy crabgrass Digitaria sanguinalis (hairy crabgrass) assessed as herbicidal damage at 1.5 kg/ha measured after postemergence treatment; conditions: post-emergence; procedure, shortened: as §2
Medicago sativa [7] = assay: Herbicidal activity against Medicago sativa (alfalfa) assessed as herbicidal damage at 1.5 kg/ha measured after postemergence treatment; conditions: post-emergence; procedure, shortened: as §2
Amaranthus retroflexus [8] = assay: Herbicidal activity against Amaranthus retroflexus assessed as herbicidal damage at 1.5 kg/ha measured after postemergence treatment; conditions: post-emergence; procedure, shortened: as §2
Brassica napus [9] = assay: Herbicidal activity against rape Brassica napus (oilseed rape) assessed as herbicidal damage at 1.5 kg/ha measured after postemergence treatment; conditions: post-emergence; procedure, shortened: as §2

SMILES | Activity (Tobacco mosaic virus) [%] | inhibition at 50 µg/mL (Cladosporium cucumerinum) [%] | inhibition at 50 µg/mL (Mycosphaerella arachidis) [%] | inhibition at 50 µg/mL [1] [%] | inhibition at 50 µg/mL (Alternaria solani) [%] | inhibition at 50 µg/mL (Fusarium graminearum) [%] | Activity (Cucumis sativus) [%] | inhibition at 1500 g/ha (Digitaria sanguinalis [2]) [%] | inhibition at 1500 g/ha (Medicago sativa [3]) [%] | inhibition at 1500 g/ha (Amaranthus retroflexus [4]) [%] | inhibition at 1500 g/ha (Brassica napus [5]) [%] | inhibition at 1500 g/ha (Digitaria sanguinalis [6]) [%] | inhibition at 1500 g/ha (Medicago sativa [7]) [%] | inhibition at 1500 g/ha (Amaranthus retroflexus [8]) [%] | inhibition at 1500 g/ha (Brassica napus [9]) [%]
CCC/C(NCC1CCCO1)=C(\C#N)C(=O)OCCOCC (stereo not given) | 0 | 10.5 | 32.1 | 4.5 | 0 | 23.3 | 8.4 | 0 | 15 | 0 | 0 | 0 | 19.2 | 16.4 | 36.3
CCOCCOC(=O)/C(C#N)=C(\NCc1ccco1)C(C)C | 0 | 13.2 | 37.5 | 22.7 | 17.9 | 23.3 | 2.4 | 37.8 | 4.5 | 6.3 | 3.3 | 0 | 26.3 | 41.9 | 56.3
CCC/C(NCC1CCOC1)=C(\C#N)C(=O)OCCOCC (stereo not given) | 9.4 | 21.1 | 41.1 | 27.3 | 10.7 | 0 | 5.4 | 0 | 0 | 9.5 | 0 | 1 | 11.4 | 8.1 | 58.8
CCOCCOC(=O)/C(C#N)=C(\NCC1CCCO1)C(C)C (stereo not given) | 7.2 | 0 | 28.6 | 18.2 | 14.3 | 33.3 | 32.5 | 40 | 20.3 | 3.2 | 80 | 100 | 60.5 | 100 | 97.2
CCOCCOC(=O)/C(C#N)=C(/CC)NCc1ccco1 | 13.3 | 21.1 | 35.7 | 27.3 | 0 | 20 | 11.4 | 12.1 | 0 | 9.5 | 16.3 | 27.3 | 35.9 | 22.6 | 47.9
CCC/C(NCc1ccoc1)=C(\C#N)C(=O)OCCOCC | 0 | 21.1 | 12.5 | 31.8 | 25 | 16.7 | -6.6 | 35.7 | 4.5 | 0 | 0 | 0 | 31.1 | 14.3 | 25.2
